Several values for one entry are separate records, joined by “and”; a condition that tells them apart may be missing. Identical values can stand only once. Like-named read-outs stand apart in the source and are kept apart here. Marks after values point to notes of the source that are not given here. One block for each compound: values may come before it.
Columns and labels:
[1] = type: in vivo, human; conditions: for CL/F / Vd/F: acalabrutinib; for AUC: AUC0‐inf; for Vd/F: Vz/F; for half-life: t1/2, total plasma acalabrutinib; for Tmax: median (minimum, maximum)
[2] = Urinary excretion and renal clearance after a single 50-mg dose; type: in vivo, human; conditions: for mean renal clearance: ACP-5862; for CL renal: human, urine, oral, 50 mg, mean renal clearance
Summary of the method: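 In study 2, a single oral 50-mg capsule was taken with ≈240 mL water after an overnight fast. Urine was collected predose, 0–4 h and 4–24 h post-dose and pooled per interval for each subject. Analytes were quantified by validated LC-MS/MS with deuterated internal standards over a nominal urine range of 5 to 5000 ng/mL.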

[3] = cited from earlier work
BTK = conditions: cited from earlier work
human plasma [4] = experiment: In vitro protein binding in human plasma; type: in vitro ADME; conditions: for in vitro protein binding: human plasma
human plasma [5] = experiment: Plasma protein binding in study 2 subjects; type: in vitro ADME
Summary of the method: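 Severe hepatic impairment and matched control subjects received a single oral 50-mg dose of the test compound after an overnight fast. Blood (4 mL) was drawn on day 1 at 0.863, 1.75 and 6.5 h post-dose. Binding of parent and active metabolite in the plasma was assessed by ultracentrifugation to estimate the unbound fraction.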

human serum albumin = human serum albumin (Homo sapiens, UniProt P02768); experiment: In vitro protein binding in human serum albumin solution; type: in vitro ADME
Safety evaluation = type: in vivo, human; conditions: for Number (%) of subjects with TEAEs: single oral 50-mg dose
Summary of the method: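 After an overnight fast, subjects took a single oral 50-mg dose as capsules with ≈240 mL water on day 1. AEs were collected until follow-up contact 14 days post-dose. Safety monitoring covered concomitant medications, serial hematology, serum chemistry and urinalysis, vital signs, 12-lead ECGs and physical examinations. Findings were summarized descriptively.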

[6] = Earlier clinical studies of acalabrutinib; type: in vivo, human; conditions: 400-mg vs 50-mg dose, healthy subjects (data on file)
[7] = In vitro protein binding in human plasma; type: in vitro ADME; conditions: human, plasma
[8] = In vitro protein binding in α1-acid glycoprotein solution; type: in vitro ADME; conditions: human
[9] = cited from earlier work; remark: listed apart in the source
[10] = ACP-5862/acalabrutinib, study 2, Control (n = 8), arithmetic mean (SD)
[11] = ACP-5862/acalabrutinib, study 2, Severe (n = 8), arithmetic mean (SD)
[12] = ACP-5862, severe hepatic impairment vs control subjects
[13] = plasma ACP-5862, ANOVA, exponentiated LSM, Control, n 8
[14] = plasma ACP-5862, Severe vs normal hepatic function (reference)
[15] = subjects with severe hepatic impairment
[16] = both, human, plasma, po, 50 mg, single oral 50-mg dose, Control (n = 13), arithmetic mean (SD)
[17] = both, human, plasma, po, 50 mg, single oral 50-mg dose, Mild (n = 6), arithmetic mean (SD)
[18] = both, human, plasma, po, 50 mg, single oral 50-mg dose, Moderate (n = 6), arithmetic mean (SD)
[19] = human, plasma, po, 50 mg, single oral 50-mg dose, Severe (n = 8), arithmetic mean (SD)
[20] = plasma acalabrutinib, Mild vs normal hepatic function (reference)
[21] = plasma acalabrutinib, Moderate vs normal hepatic function (reference)
[22] = plasma acalabrutinib, Severe vs normal hepatic function (reference)
[23] = severe hepatic impairment, study 2
[24] = acalabrutinib, matched normal hepatic function subjects
[25] = acalabrutinib, subjects with severe hepatic impairment
[26] = healthy subjects (n = 17), relative to no pretreatment
[27] = healthy subjects, single 400-mg dose

Sequence of human serum albumin (P02768 25-609): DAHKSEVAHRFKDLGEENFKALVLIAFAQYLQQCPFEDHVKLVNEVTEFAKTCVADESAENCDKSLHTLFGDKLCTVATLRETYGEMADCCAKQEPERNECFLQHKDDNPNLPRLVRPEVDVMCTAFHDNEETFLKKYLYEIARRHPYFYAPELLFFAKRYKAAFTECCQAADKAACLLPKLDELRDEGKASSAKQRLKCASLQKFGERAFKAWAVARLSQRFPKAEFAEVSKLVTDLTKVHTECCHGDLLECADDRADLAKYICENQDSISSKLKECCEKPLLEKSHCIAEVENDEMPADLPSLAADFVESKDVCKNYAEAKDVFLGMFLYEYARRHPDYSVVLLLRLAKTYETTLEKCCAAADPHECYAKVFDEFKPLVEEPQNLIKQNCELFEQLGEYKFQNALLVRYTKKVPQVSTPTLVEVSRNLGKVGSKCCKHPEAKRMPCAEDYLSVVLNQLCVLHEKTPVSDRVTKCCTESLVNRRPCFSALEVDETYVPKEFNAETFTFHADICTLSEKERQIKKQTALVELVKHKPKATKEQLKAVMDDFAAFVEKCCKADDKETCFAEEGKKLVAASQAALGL

MR:AUC0‐inf (metabolite‐to‐parent ratio) [1, 10]: 3.59 and 3.6 ± 0.9 | MR:AUC0‐last (metabolite‐to‐parent ratio) [1, 10]: 3.1 ± 0.7 | MR:Cmax (metabolite‐to‐parent ratio) [1, 10]: 1.15 and 1.1 ± 0.4 | MR:AUC0‐last (metabolite‐to‐parent ratio) [1, 11]: 0.6 ± 0.4 | MR:Cmax (metabolite‐to‐parent ratio) [1, 11]: 0.247 and 0.2 ± 0.1 | geometric mean ratio for AUC [1, 12]: 0.9 | geometric mean ratio for Cmax [1, 12]: 1.01 | AUC0‐inf, LS Mean [1, 13]: 817.0 ng·h/mL | Cmax, LS Mean [1, 13]: 166.5 ng/mL | AUC0‐inf, LS Mean ([1]; plasma ACP-5862, ANOVA, exponentiated LSM, Severe, n 6): 782.2 ng·h/mL | Cmax, LS Mean ([1]; plasma ACP-5862, ANOVA, exponentiated LSM, Severe, n 8): 168.7 ng/mL | AUC0‐inf GMR: Test/Reference [1, 14]: 95.7% | Cmax GMR: Test/Reference [1, 14]: 101.4% | mean renal clearance ([2]; matched control subjects with normal hepatic function): 605.3 mL/h | mean renal clearance [2, 15]: 692.6 mL/h | amount of the metabolite excreted in urine ([2]; ACP-5862 after 50-mg acalabrutinib, subjects with severe hepatic impairment): ≈ 0.415 mg | in vitro protein binding (human plasma [4]; plasma concentration 1 μM (0.482 μg/mL)): 98.7% | in vitro protein binding (human plasma [4]; plasma concentration 10 μM (4.82 μg/mL)): 98.6% | mean protein binding (human plasma [5]; healthy matched controls): ≈ 98% | mean protein binding (human plasma [5]; [15]): ≈ 94%
SMILES: CC#CC(=O)NCCCC(=O)c1nc(-c2ccc(C(=O)Nc3ccccn3)cc2)c2c(N)nccn12 [ACP‐5862]
share of total acalabrutinib‐related material in plasma ([3]; human, plasma): > 10% | potency for BTK inactivation relative to parent acalabrutinib (BTK): ≈ 50%

SMILES: CC#CC(=O)N1CCC[C@H]1c1nc(-c2ccc(C(=O)Nc3ccccn3)cc2)c2c(N)nccn12 [Acalabrutinib]
CL/F ([1]; single oral 50-mg dose, Control (n = 13), arithmetic mean (SD)): 218.1 ± 103.1 ^a L/h | CL/F ([1]; single oral 50-mg dose, Mild (n = 6), arithmetic mean (SD)): 156.6 ± 91.1 L/h | CL/F ([1]; single oral 50-mg dose, Moderate (n = 6), arithmetic mean (SD)): 280.8 ± 372.7 L/h | CL/F ([1]; single oral 50-mg dose, Severe (n = 8), arithmetic mean (SD)): 48.7 ± 30.7 L/h | CL/F ([1]; single oral 50-mg dose, Severe (n = 8), arithmetic mean (SD), listed as acalabrutinib): 48.7 L/h | AUC ([1]; both, human, plasma, oral, 50 mg, LS Mean, plasma acalabrutinib, ANOVA, exponentiated LSM, Control, n 13): 250 ng·h/mL | AUC ([1]; both, human, plasma, oral, 50 mg, LS Mean, plasma acalabrutinib, ANOVA, exponentiated LSM, Mild, n 6): 366 ng·h/mL | AUC ([1]; both, human, plasma, oral, 50 mg, LS Mean, plasma acalabrutinib, ANOVA, exponentiated LSM, Moderate, n 6): 326 ng·h/mL | Cmax ([1]; both, human, plasma, oral, 50 mg, Cmax, LS Mean, plasma acalabrutinib, ANOVA, exponentiated LSM, Control, n 14): 152 ng/mL | Cmax ([1]; both, human, plasma, oral, 50 mg, Cmax, LS Mean, plasma acalabrutinib, ANOVA, exponentiated LSM, Mild, n 6): 292 ng/mL | Cmax ([1]; both, human, plasma, oral, 50 mg, Cmax, LS Mean, plasma acalabrutinib, ANOVA, exponentiated LSM, Moderate, n 6): 156 ng/mL | AUC ([1]; both, human, plasma, po, 50 mg, total plasma acalabrutinib, single oral 50-mg dose, Control (n = 13), geometric mean (geometric CV%)): 250 ng·h/mL | AUC ([1]; both, human, plasma, po, 50 mg, total plasma acalabrutinib, single oral 50-mg dose, Mild (n = 6), geometric mean (geometric CV%)): 366 ng·h/mL | AUC ([1]; both, human, plasma, po, 50 mg, total plasma acalabrutinib, single oral 50-mg dose, Moderate (n = 6), geometric mean (geometric CV%)): 326 ng·h/mL | Cmax ([1]; both, human, plasma, po, 50 mg, Cmax, total plasma acalabrutinib, single oral 50-mg dose, fasted, Control, normal hepatic function (n = 14), geometric mean (geometric CV%)): 152 ng/mL | Cmax ([1]; both, human, plasma, po, 50 mg, Cmax, total plasma acalabrutinib, single oral 50-mg dose, fasted, Mild, Child-Pugh class A (n = 6), geometric mean (geometric CV%)): 292 ng/mL | Cmax ([1]; both, human, plasma, po, 50 mg, Cmax, total plasma acalabrutinib, single oral 50-mg dose, fasted, Moderate, Child-Pugh class B (n = 6), geometric mean (geometric CV%)): 156 ng/mL | Vd/F [1, 16]: 722 ± 520 L | Vd/F [1, 17]: 471 ± 222 L | Vd/F [1, 18]: 2140 ± 2720 L | half-life [1, 16]: 2.2 ± 0.8 h | half-life [1, 17]: 2.3 ± 0.9 h | half-life [1, 18]: 7.9 ± 12.7 h | Tmax ([1]; both, human, plasma, po, 50 mg, total plasma acalabrutinib, single oral 50-mg dose, Control (n = 14)): 0.6 h | Tmax ([1]; both, human, plasma, po, 50 mg, total plasma acalabrutinib, single oral 50-mg dose, Mild (n = 6)): 0.8 h | Tmax ([1]; both, human, plasma, po, 50 mg, total plasma acalabrutinib, single oral 50-mg dose, Moderate (n = 6)): 1 h | AUC ([1]; human, plasma, oral, 50 mg, LS Mean, plasma acalabrutinib, ANOVA, exponentiated LSM, Severe, n 8): 1170 ng·h/mL | Cmax ([1]; human, plasma, oral, 50 mg, Cmax, LS Mean, plasma acalabrutinib, ANOVA, exponentiated LSM, Severe, n 8): 726 ng/mL | AUC ([1]; human, plasma, po, 50 mg, total plasma acalabrutinib, single oral 50-mg dose, Severe (n = 8), geometric mean (geometric CV%)): 1170 ng·h/mL | Cmax ([1]; human, plasma, po, 50 mg, Cmax, total plasma acalabrutinib, single oral 50-mg dose, fasted, Severe, Child-Pugh class C (n = 8), geometric mean (geometric CV%)): 726 ng/mL | Vd/F [1, 19]: 167 ± 70.3 L | half-life [1, 19]: 2.7 ± 1.1 h | AUC0‐inf GMR: Test/Reference [1, 20]: 146.2% | Cmax GMR: Test/Reference [1, 20]: 191.3% | AUC0‐inf GMR: Test/Reference [1, 21]: 130.5% | Cmax GMR: Test/Reference [1, 21]: 102.2% | AUC0‐inf GMR: Test/Reference [1, 22]: 467.3% | Cmax GMR: Test/Reference [1, 22]: 476.2% | increase of unbound acalabrutinib AUC0‐last compared with control subjects [1, 23]: 3.6 fold | increase of unbound acalabrutinib Cmax compared with control subjects [1, 23]: 3.8 fold | increase of acalabrutinib Cmax compared with control subjects ([1]; single 50-mg dose, mild hepatic impairment): 1.9 fold | increase of acalabrutinib AUC compared with control subjects ([1]; single 50-mg dose, mild hepatic impairment (Child-Pugh class A)): 1.90 fold | difference in acalabrutinib Cmax compared with control subjects ([1]; single 50-mg dose, moderate hepatic impairment): did not result in any appreciable difference | increase of acalabrutinib AUC compared with control subjects ([1]; single 50-mg dose, moderate hepatic impairment (Child-Pugh class B)): 1.48 fold | Cmax ([1]; total plasma acalabrutinib, single oral 50-mg dose, fasted, Moderate, Child-Pugh class B (n = 6), geometric mean (geometric CV%)): 155.7 (246.9) ng/mL | AUC0‐inf ([1]; total plasma acalabrutinib, single oral 50-mg dose, Moderate (n = 6), geometric mean (geometric CV%)): 326.4 (177.9) ng • h/mL | fraction unbound (human serum albumin): 0.063 | Number (%) of subjects with TEAEs (Safety evaluation; Control (n = 14)): 0 | Number (%) of subjects with TEAEs (Safety evaluation; Mild hepatic impairment (n = 6)): 2 (33) | Number (%) of subjects with TEAEs (Safety evaluation; Moderate hepatic impairment (n = 6)): 0 | Number (%) of subjects with TEAEs (Safety evaluation; Overall (N = 34)): 3 (9) | Number (%) of subjects with TEAEs (Safety evaluation; Severe hepatic impairment (n = 8)): 1 (13) | tolerability (Safety evaluation; single oral dose of 50 mg, healthy subjects and subjects with mild, moderate, or severe hepatic impairment): well tolerated | deaths, serious AEs, discontinuations due to AEs (Safety evaluation; single oral dose of 50 mg, study 1 and study 2): no deaths, serious AEs, or subject discontinuations due to AEs | renal clearance as share of the systemic clearance [2, 24]: ≈ 0.5% | renal clearance as share of the apparent systemic clearance [2, 25]: ≈ 1.7% | CL renal [2, 24]: 21.2 mL/min | CL renal [2, 25]: 12.9 mL/min | share of the 50‐mg oral dose excreted in urine ([2]; matched normal hepatic function subjects, 24-hour urine collection interval): ≈ 0.6% | share of the 50‐mg oral dose excreted in urine [2, 15]: approximately 1.8% | mean elimination t1/2 [3]: ≈ 1 hour | increase of mean plasma AUC0‐last in the presence of itraconazole [3, 26]: 5.1 fold | increase of mean plasma Cmax in the presence of itraconazole [3, 26]: 3.9 fold | mean AUC0‐last [3, 27]: 3966 ng·h/mL | mean Cmax [3, 27]: 1672 ng/mL | clinical margin of safety for the 50‐mg dose, AUC0‐last [6]: ~16 fold | clinical margin of safety for the 50‐mg dose, Cmax [6]: ≈ 7.5 fold | free fraction (percentage unbound) (human plasma [4]; in humans (plasma)): 2.5% | fraction unbound [7]: 0.025 | fraction unbound [8]: 0.589

SMILES: C=CC(=O)N1CCC[C@@H](n2nc(-c3ccc(Oc4ccccc4)cc3)c3c(N)ncnc32)C1 [ibrutinib]
mean AUC, fold higher compared with healthy controls ([9]; mild hepatic impairment): 2.7 fold | mean AUC, fold higher compared with healthy controls ([9]; moderate hepatic impairment): 8.0 fold | mean AUC, fold higher compared with healthy controls ([9]; severe hepatic impairment): 9.5 fold
